From ChEMBL document CHEMBL5058577, “EUbOPEN Chemogenomics Library 2 (Multiplex)” (2022)

System: U2OS
Assay: Multiplex assay against U2OS
Assay type: toxicity, cell-based
Settings: human
Procedure, shortened: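 Live cells carried four stains from seeding: Hoechst33342, BioTracker Green Microtubule Cytoskeleton Dye, MitoTracker Red and Annexin V Alexa Fluor 680. They were imaged on a CQ1 microscope at 37°C and 5% CO2 after compound addition. Using CellPathfinder machine-learning gating, cells were split into Hoechst high-intensity objects or normal cells, normal cells into healthy, pyknosed or fragmented nuclei, and pyknosed cells into mitotic or apoptotic; tubulin, mitochondrial-mass and membrane-permeability phenotypes are per cents of healthy-nucleus cells.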

[1] = 12 h, 1 µM, compound concentration 1 uM, replicate 1
[2] = 12 h, 1 µM, compound concentration 1 uM, replicate 2
[3] = 12 h, 10 µM, compound concentration 10 uM, replicate 1
[4] = 12 h, 10 µM, compound concentration 10 uM, replicate 2
[5] = 24 h, 1 µM, compound concentration 1 uM, replicate 1
[6] = 24 h, 1 µM, compound concentration 1 uM, replicate 2
[7] = 24 h, 10 µM, compound concentration 10 uM, replicate 1
[8] = 24 h, 10 µM, compound concentration 10 uM, replicate 2
[9] = 48 h, 1 µM, compound concentration 1 uM, replicate 1
[10] = 48 h, 1 µM, compound concentration 1 uM, replicate 2
[11] = 48 h, 10 µM, compound concentration 10 uM, replicate 1
[12] = 48 h, 10 µM, compound concentration 10 uM, replicate 2

`COc1ccccc1N1CCN(C[C@@H](C(=O)NC(C)(C)C)c2ccccc2)CC1.Cl.Cl` was tested, and the “Population Apoptotic (%)” value [1] was 73%, the “Population Fragmented Nuclei (%)” value [1] was 29% and the “Population Healthy Nuclei (%)” value [1] was 65%. The “Population Hoechst High Intensity Objects (%)” value [1] was 2%, the “Population Membrane Permeable-Phenotype (%)” value [1] was 5% and the “Population Mitochondria Different-Phenotype (%)” value [1] was 3%. The “Population Mitotic Cells (%)” value [1] was 26%, the “Population Normal (%)” value [1] was 97% and the “Population Pyknosed Nuclei (%)” value [1] was 5%. For the same molecule, the “Population Tubulin-Different-Phenotype (%)” value [1] was 1%, the “Total Cell Count” value [1] was 281 and the “Population Apoptotic (%)” value [2] was 66%. The “Population Fragmented Nuclei (%)” value [2] was 14%, the “Population Healthy Nuclei (%)” value [2] was 80% and the “Population Hoechst High Intensity Objects (%)” value [2] was 1%. The “Population Membrane Permeable-Phenotype (%)” value [2] was 7%, the “Population Mitochondria Different-Phenotype (%)” value [2] was 2% and the “Population Mitotic Cells (%)” value [2] was 33%. The “Population Normal (%)” value [2] was 98%, the “Population Tubulin-Different-Phenotype (%)” value [2] was 3% and the “Total Cell Count” value [2] was 114. For the same molecule, the “Population Apoptotic (%)” value [3] was 46%, the “Population Fragmented Nuclei (%)” value [3] was 35% and the “Population Healthy Nuclei (%)” value [3] was 49%. The “Population Hoechst High Intensity Objects (%)” value [3] was 3%, the “Population Membrane Permeable-Phenotype (%)” value [3] was 41% and the “Population Mitochondria Different-Phenotype (%)” value [3] was 41%. For the same molecule, the “Population Mitotic Cells (%)” value [3] was 53%, the “Population Normal (%)” value [3] was 96% and the “Population Pyknosed Nuclei (%)” value [3] was 14%. The “Population Tubulin-Different-Phenotype (%)” value [3] was 41%, the “Total Cell Count” value [3] was 226 and the “Population Apoptotic (%)” value [4] was 50%. The “Population Fragmented Nuclei (%)” value [4] was 17%, the “Population Healthy Nuclei (%)” value [4] was 66% and the “Population Hoechst High Intensity Objects (%)” value [4] was 0%. For the same molecule, the “Population Membrane Permeable-Phenotype (%)” value [4] was 49%, the “Population Mitochondria Different-Phenotype (%)” value [4] was 56% and the “Population Mitotic Cells (%)” value [4] was 50%. For the same molecule, the “Population Normal (%)” value [4] was 99%, the “Population Pyknosed Nuclei (%)” value [4] was 15% and the “Population Tubulin-Different-Phenotype (%)” value [4] was 64%. The “Total Cell Count” value [4] was 102, the “Population Apoptotic (%)” value [5] was 68% and the “Population Fragmented Nuclei (%)” value [5] was 29%. The “Population Healthy Nuclei (%)” value [5] was 62%, the “Population Hoechst High Intensity Objects (%)” value [5] was 3% and the “Population Membrane Permeable-Phenotype (%)” value [5] was 7%. The “Population Mitochondria Different-Phenotype (%)” value [5] was 1%, the “Population Mitotic Cells (%)” value [5] was 32% and the “Population Normal (%)” value [5] was 96%. The “Population Pyknosed Nuclei (%)” value [5] was 8%, the “Population Tubulin-Different-Phenotype (%)” value [5] was 3% and the “Total Cell Count” value [5] was 320. For the same molecule, the “Population Apoptotic (%)” value [6] was 80%, the “Population Fragmented Nuclei (%)” value [6] was 16% and the “Population Healthy Nuclei (%)” value [6] was 75%. For the same molecule, the “Population Membrane Permeable-Phenotype (%)” value [6] was 5%, the “Population Mitochondria Different-Phenotype (%)” value [6] was 6% and the “Population Mitotic Cells (%)” value [6] was 20%. The “Population Tubulin-Different-Phenotype (%)” value [6] was 2%, the “Total Cell Count” value [6] was 129 and the “Population Apoptotic (%)” value [7] was 61%. The “Population Fragmented Nuclei (%)” value [7] was 38%, the “Population Healthy Nuclei (%)” value [7] was 42% and the “Population Hoechst High Intensity Objects (%)” value [7] was 5%. For the same molecule, the “Population Membrane Permeable-Phenotype (%)” value [7] was 20%, the “Population Mitochondria Different-Phenotype (%)” value [7] was 33% and the “Population Mitotic Cells (%)” value [7] was 38%. The “Population Normal (%)” value [7] was 94%, the “Population Pyknosed Nuclei (%)” value [7] was 18% and the “Population Tubulin-Different-Phenotype (%)” value [7] was 25%. For the same molecule, the “Total Cell Count” value [7] was 235, the “Population Apoptotic (%)” value [8] was 70% and the “Population Fragmented Nuclei (%)” value [8] was 20%. For the same molecule, the “Population Healthy Nuclei (%)” value [8] was 63%, the “Population Membrane Permeable-Phenotype (%)” value [8] was 39% and the “Population Mitochondria Different-Phenotype (%)” value [8] was 61%. For the same molecule, the “Population Mitotic Cells (%)” value [8] was 29%, the “Population Pyknosed Nuclei (%)” value [8] was 15% and the “Population Tubulin-Different-Phenotype (%)” value [8] was 52%. The “Total Cell Count” value [8] was 113, the “Population Apoptotic (%)” value [9] was 78% and the “Population Fragmented Nuclei (%)” value [9] was 21%. The “Population Healthy Nuclei (%)” value [9] was 66%, the “Population Hoechst High Intensity Objects (%)” value [9] was 2% and the “Population Membrane Permeable-Phenotype (%)” value [9] was 5%. For the same molecule, the “Population Mitochondria Different-Phenotype (%)” value [9] was 1%, the “Population Mitotic Cells (%)” value [9] was 22% and the “Population Normal (%)” value [9] was 97%. The “Population Pyknosed Nuclei (%)” value [9] was 11%, the “Population Tubulin-Different-Phenotype (%)” value [9] was 1% and the “Total Cell Count” value [9] was 452. For the same molecule, the “Population Apoptotic (%)” value [10] was 83%, the “Population Fragmented Nuclei (%)” value [10] was 16% and the “Population Healthy Nuclei (%)” value [10] was 72%. For the same molecule, the “Population Hoechst High Intensity Objects (%)” value [10] was 4%, the “Population Membrane Permeable-Phenotype (%)” value [10] was 7% and the “Population Mitochondria Different-Phenotype (%)” value [10] was 2%. For the same molecule, the “Population Mitotic Cells (%)” value [10] was 16%, the “Population Normal (%)” value [10] was 95% and the “Population Tubulin-Different-Phenotype (%)” value [10] was 4%. The “Total Cell Count” value [10] was 162, the “Population Apoptotic (%)” value [11] was 58% and the “Population Fragmented Nuclei (%)” value [11] was 33%. For the same molecule, the “Population Healthy Nuclei (%)” value [11] was 44%, the “Population Hoechst High Intensity Objects (%)” value [11] was 4% and the “Population Membrane Permeable-Phenotype (%)” value [11] was 28%. For the same molecule, the “Population Mitochondria Different-Phenotype (%)” value [11] was 30%, the “Population Mitotic Cells (%)” value [11] was 41% and the “Population Normal (%)” value [11] was 95%. The “Population Pyknosed Nuclei (%)” value [11] was 21%, the “Population Tubulin-Different-Phenotype (%)” value [11] was 21% and the “Total Cell Count” value [11] was 271. For the same molecule, the “Population Apoptotic (%)” value [12] was 96%, the “Population Fragmented Nuclei (%)” value [12] was 18% and the “Population Healthy Nuclei (%)” value [12] was 58%. For the same molecule, the “Population Hoechst High Intensity Objects (%)” value [12] was 8%, the “Population Membrane Permeable-Phenotype (%)” value [12] was 43% and the “Population Mitochondria Different-Phenotype (%)” value [12] was 29%. For the same molecule, the “Population Mitotic Cells (%)” value [12] was 4%, the “Population Normal (%)” value [12] was 91% and the “Population Pyknosed Nuclei (%)” value [12] was 22%. For the same molecule, the “Population Tubulin-Different-Phenotype (%)” value [12] was 35% and the “Total Cell Count” value [12] was 121.
